Residues, ends and D or L forms follow the SMILES beside them. *: point of attachment. AMC = Cc1cc(=O)oc2cc(N*)ccc12; Cbz = O=C(OCc1ccccc1)*

The test system of data set [1] is DUBs in HeLa lysates. The experiment in a line: DUB-mediated hydrolysis of peptide reporters in HeLa lysates. In kind it is biochemical. The conditions noted are these: for V/K value (Vmax/Km): HeLa lysates 4 mg/mL, DMSO curves, Michaelis-Menten parameters. An outline of the steps:
(§1)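 Lysates (4 mg/mL protein, by NanoDrop) came from M-PER extraction of PBS-washed HeLa or OPM2 cells, clarified at 14,000 × g. Lysates were pre-treated 1 h with 20 or 50 μM PR-619 or DMSO, in 50 mM HEPES pH 7.4, 150 mM NaCl, 2 mM DTT, 0.02% Tween-20. Released AFC or AMC was read every 30 min for 6 h at 30°C. Rates were calibrated, and Km and vmax came from Michaelis-Menten fits.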

Data set [2] concerns DUBs in intact HeLa cells. The experiment in a line: Enzyme-substrate kinetics in intact HeLa cells. Format: cell-based.
Data set [3] concerns DUBs in intact OPM2 cells. The data set can be described thus: Direct visualization of DUB activity in intact OPM2 cells. In kind it is cell-based. The conditions noted are these: 50 μM peptide, 120 minutes, 37°C, DAPI filter.
The subject of data set [4] is DUBs in OPM2 lysates. The data set can be described thus: DUB-mediated hydrolysis of peptide reporters in OPM2 lysates. In kind it is biochemical. An outline of the steps:
as §1

The conditions of data set [5]: cited from earlier work.
Data set [6] concerns intact cells. The note with it: cited from earlier work.

With `Cc1cc(=O)oc2cc(NC(=O)CNC(=O)CNC(=O)[C@H](CCCNC(=N)N)NC(=O)[C@H](CC(C)C)NC(=O)OCc3ccccc3)ccc12` [Peptide 3, Z-Leu-Arg-Gly-Gly-AMC] (Cbz-LRGG-{AMC}), the “V/K value (Vmax/Km)” value in data set [1] was 0.00021 min⁻¹. In addition, in data set [2] (intact HeLa cells incubated with varying peptide concentrations for 6 h), the “Reaction rates in intact cells” value is “not significantly different from zero”. For the same compound, in data set [3], the “Intracellular fluorescence signal from DUB-mediated hydrolysis” value is recorded as “did not produce a detectable signal”.

As for `N#CSc1cc(SC#N)c(N)nc1N` [PR-619], the “Inhibition of DUB activity (residual activity)” value was “incomplete inhibition” in data set [1] (lysates treated with 50 μM PR-619, pre-treatment 1 h, HeLa lysates) and “incomplete inhibition” in data set [4] (lysates treated with 50 μM PR-619, pre-treatment 1 h, OPM2 lysates).

Turning to RWVRVpGRWIRQ [RWRWR], in data set [5], the “half-life in HeLa lysates” value was 7 h. Moreover, in data set [6], the “Incubation time sufficient to deliver the CPP into intact cells” value is 10 min and the “Time to penetrate intact cells” value is not above 10 min.

“Ac-RWVRVpGO(FAM)WIRQ-LRGG-AFC [Peptide 1]”: the “V/K value (Vmax/Km)” value in data set [1] was 0.00212 min⁻¹. Further, in data set [4] (OPM2 lysates 4 mg/mL, no inhibitor, p<10^−4), the “Uninhibited reaction rates in OPM2 lysates, comparison” value was “significantly higher than Peptide 3”. Moreover, the “Si,max, intracellular saturation concentration (model)” value in data set [2] (calculated from a, b, c, d, nintact with Eq. 7, HeLa cells) was 1.28 µM. For the same compound, in data set [2] (calculated from a, b, c, d, nintact with Eq. 8, HeLa cells), the “S0,50, external solution concentration at half-saturation level (model)” value is 55.1 µM. The “nintact (Hill coefficient)” value in data set [2] (intact HeLa cells, Hill model fit) is on record as 6.8. Also, the “(V/K) intact” value in data set [2] (intact HeLa cells, from Hill parameters, unit not given) was 1.38*10^−5. Moreover, in data set [3], the “Intracellular fluorescence signal from DUB-mediated hydrolysis” value is reported as “showed an increase in intracellular fluorescence”.

“Ac-RWVRVpGO(FAM)WIRQ-LVLRLRGG-AFC [Peptide 2]”: in data set [1] (HeLa lysates pre-treated 1 h with 0, 20, 50 μM PR-619), the “Effect of DUB inhibition (PR-619) on rate data of the reporter” value was “did not result in a significant effect”.

Source of the values: publication PMC7442178 (Biochemical engineering journal, 2019).
